Experimental data as given in paper PMC5397363 (Molecular microbiology, 2017).
Several values for one entry are separate records, joined by “and”; a condition that tells them apart may be missing. Equal values may be shown once. * marks the point of attachment. CH2Cl = ClC*

Tests used:
Prp [1] = molecular target: T1, Prp (Staphylococcus aureus, UniProt Q2FXS9); test: Inhibition of Prp by chloromethylketone-containing substrate peptide; format: biochemical
Procedure, shortened: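 Recombinant S. aureus Prp was purified on Ni-NTA, with the His6-SUMO tag removed by Ulp1. It was tested in a fluorogenic peptide cleavage assay in 50 mM sodium phosphate pH 7.0 with 1.5 mM DTT, 2.35 mM EDTA and 2.53% DMSO (final). Fluorescence (ex 325/em 414 nm) was read every 8 s for 10 min at ambient temperature. Percent inhibition was taken from initial velocities relative to a no-inhibitor control.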

Prp [2] = molecular target: T1, Prp; test: Fluorogenic peptide cleavage assay, Michaelis-Menten kinetics of wild-type Prp; format: biochemical; conditions: pH 7.0
Prp [3] = molecular target: T1, Prp; test: Reaction of Prp with Ellman's reagent under non-denaturing conditions

T1 sequence (Q2FXS9 whole entry): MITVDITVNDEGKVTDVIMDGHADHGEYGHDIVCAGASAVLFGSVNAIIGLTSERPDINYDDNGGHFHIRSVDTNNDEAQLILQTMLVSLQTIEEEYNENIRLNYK

## Ac-KLNLQFF-CH2Cl
Prp [1]
  inhibition of Prp (qualitative): inhibited

## 2-aminobenzoic acid-KLNLQFFASKK-dinitrophenol [fluorogenic substrate]
Prp [2]; ET constrained to 42.765 nM active sites (2 per dimer)
  turnover number (kcat): 0.0458 ± 0.0014 s⁻¹ and 0.05 ± 0.00 s⁻¹
Prp [2]
  specificity constant (kcat/Km): 251100 ± 39300 M⁻¹ s⁻¹ and 250000 ± 40000 M⁻¹ s⁻¹

## O=C(O)c1cc(SSc2ccc([N+](=O)[O-])c(C(=O)O)c2)ccc1[N+](=O)[O-] [Ellman’s reagent, 5,5′-dithiobis(2-nitrobenzoic acid)]
Prp [3]
  reaction with Prp (qualitative): readily reacts
